Source: PubChem (Johns Hopkins Ion Channel Center)
Only some compounds are listed: those with a hit (about 3.8% of all), similar ones and a draw of the others.
KCNK9 block = blocks the human KCNK9 two-pore domain potassium channel | Q9NPC2 | HEK293 KCNK9, FluxOR thallium flux fluorescence; hits give low values | B-score at 10 µM | 310,000 compounds, 1.2% hits | AID 488922;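 active = ratio B-score over 3 SD below the library mean, with starting fluorescence within 5 SD of its mean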;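 also: negative B-score means less thallium flux so channel inhibition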
KCNK3 block = human KCNK3 channel inhibition, primary screen; CHO-KCNK3 thallium flux, FluxOR fluorescence; hits give low values; B-score at 10 µM; 340,000 compounds, 0.84% hits;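 active = B-score under library mean minus 4 SD, starting fluorescence ratio at most library mean plus 5 SD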;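 also: more negative B-score means stronger inhibition of thallium flux through KCNK3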
KCNQ1 block = human KCNQ1 channel inhibition | P51787 | AID 2642 | CHO-K1 KCNQ1, FluxOR thallium flux fluorescence; hits give high values | B-score at 10 µM | 310,000 compounds, 1.3% hits;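 active = compounds whose thallium flux B-score, printed positive for inhibition, exceeds three library SD while starting fluorescence stays within three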;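 also: channel opened by potassium depolarization with thallium stimulus after 20 min compound exposure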
hERG protect = compounds protecting human hERG from proarrhythmic drug block; Q12809; CHO-hERG, FluxOR thallium flux, dofetilide IC70 present; 310,000 compounds, 0.51% hits; activation (rescue from dofetilide block), less the hit threshold, % at 10 µM;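 active = activation above the mean of controls blocked by dofetilide plus 5 SD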;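 also: thallium influx through hERG after potassium depolarization seen as dye fluorescence rise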
Kir21 block = blocks the mouse Kir2.1 inward-rectifier potassium channel | HEK293-Kir2.1, FluxOR thallium flux fluorescence; hits give low values | B-score at 10 µM | P35561 | 310,000 compounds, 0.85% hits;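 active = fluorescence ratio B-score at or below minus 3 SD of library scores, with starting-brightness B-score within 2 SD, cut at about -4.2 in these data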;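 also: channel flux triggered by added potassium and thallium sulfate stimulus; B-score of peak minus minimum fluorescence over baseline after thallium stimulus; more negative B-score means stronger Kir2.1 block with less thallium influx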
Target sequence (P35561 whole entry, looked up): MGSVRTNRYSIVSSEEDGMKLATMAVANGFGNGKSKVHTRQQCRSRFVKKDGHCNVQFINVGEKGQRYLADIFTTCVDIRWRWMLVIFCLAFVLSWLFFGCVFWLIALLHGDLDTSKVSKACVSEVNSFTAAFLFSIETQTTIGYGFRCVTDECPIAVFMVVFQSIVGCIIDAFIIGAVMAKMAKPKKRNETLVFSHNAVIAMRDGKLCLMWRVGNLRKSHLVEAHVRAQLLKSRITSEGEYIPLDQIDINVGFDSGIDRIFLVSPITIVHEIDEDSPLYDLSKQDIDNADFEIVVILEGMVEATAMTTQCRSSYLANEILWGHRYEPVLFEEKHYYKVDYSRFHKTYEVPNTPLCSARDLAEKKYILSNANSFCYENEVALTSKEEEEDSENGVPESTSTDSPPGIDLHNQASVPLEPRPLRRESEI
KCNQ1 pot = potentiates or activates the human KCNQ1 potassium channel | AID 2648 | P51787 | B-score at 10 µM | 310,000 compounds, 0.35% hits | CHO-K1 KCNQ1, thallium flux FluxOR fluorescence; hits give high values;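 active = fluorescence ratio B-score, a plate-corrected score, at least three library SD, with initial intensity B-score within 5 SD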
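Test system: CHO-K1 cells stably expressing KCNQ1 / Medium: assay buffer / Also added: depolarizing K+/Tl+ stimulus, K2SO4 and Tl2SO4 each 12.5 mM in 5x stock / Incubation: 90 min dye loading and 20 min compound exposure, both at room temperature / Signal: thallium influx via FluxOR fluorescence, kinetic imaging / Evaluation: B score of baseline-normalized fluorescence ratio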
KCNK3 confirm = human KCNK3 channel inhibition, confirmation assay; 2,400 compounds, 99% hits; shares compounds with KCNK3 block; ratio percent of control, % at 10 µM; CHO-KCNK3 thallium flux, FluxOR fluorescence; 0% buffer, 100% carvedilol maximal block;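 active = ratio percent of control, averaged over triplicates, above buffer control mean plus 5 SD, cut at about 64% in these data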;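 also: ratio is the fluorescence rise from min to max over baseline after thallium stimulus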
KCNK3 uninduced = counter-screen for KCNK3 inhibitors: effect in non-induced cells | thallium flux ratio (lower = more inhibition) at 10 µM | non-induced KCNK3 parental cells, FluxOR thallium flux; hits give low values | 2,400 compounds, 40% hits | shares compounds with KCNK3 block;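 active = thallium flux ratio, averaged over three wells, more than 5 SD below the buffer control mean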;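 also: host cells are CHO cells without KCNK3 induction; ratio is peak minus trough fluorescence over baseline then normalized to buffer controls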
Starred values were filed as active, the others as inactive; i = inactive; / = no result given.

SMILES	KCNK9 block	KCNK3 block	KCNQ1 block	hERG protect	Kir21 block	KCNQ1 pot	KCNK3 confirm	KCNK3 uninduced
O=C(CCS(=O)(=O)c1ccccc1)Nc1nncs1	i	i	i	-2	-0.76	i	/	/
Cc1noc(C)c1COC(=O)CNC(=O)c1cccc(F)c1	i	i	i	-14	0.04	i	/	/
Cc1cc(/C=C2\SC(=S)NC2=O)c(C)n1-c1cccc(O)c1	-7.3*	-8.9*	i	-17	-2.7	i	113*	0.15*
Cc1cc(Cl)ccc1OCC(=O)N(Cc1cccs1)C1CCS(=O)(=O)C1 (centres undefined)	i	-9.9*	i	-10	-2.7	i	59*	0.16*
Cn1c(-c2c(N)n(CCCc3ccccc3)c3nc4ccccc4nc23)nc2ccccc21	i	-9.2*	i	-19	-1.3	i	126*	0.15*
COc1ccc(C(=O)C2CCCN(Cc3ccc4nonc4c3)C2)cc1OC (centres undefined)	i	i	i	-5	-0.01	i	/	/
C=CC[C@H](CC(=O)OC(C)(C)C)C(=O)OC[C@@H]1CCCN1C(=O)[C@@H](CC=C)CC(=O)NCCO	/	i	/	/	/	/	/	/
O=[N+]([O-])c1cc([N+](=O)[O-])c(Oc2cccc(Cl)c2Cl)cc1NN1CCCCC1	i	i	i	-6	0.1	i	/	/
CC1CN(C(=O)CCC(=O)N2CCN(c3cccc(C(F)(F)F)c3)CC2)c2ccccc2O1 (centres undefined)	i	i	i	-7	-2.3	i	/	/
CC1(C(=O)OCC(=O)Nc2nc(-c3ccc(F)c(F)c3)cs2)CC1(Cl)Cl (centres undefined)	i	-10*	i	-20	0.4	i	140*	0.14*
CC(C)(C)c1ccc(OCC(=O)N/N=C/C2CC=CCC2)cc1 (centres undefined)	-7.2*	-10*	i	-5	1.2	i	96*	i
CCN1CCN(C(=O)C(C)Sc2nc3nc(C)cc(C)n3n2)CC1 (centres undefined)	/	i	/	/	/	/	/	/
CC(=O)Oc1ccccc1C(=O)NC(C)CCc1ccccc1 (centres undefined)	i	i	i	-5	-0.94	i	/	/
CCN(C(=O)CSc1nnc(-c2ccc(OC)cc2)n1C(C)C)C1CCS(=O)(=O)C1 (centres undefined)	/	i	/	/	/	/	/	/
COc1cccc(-c2cc(C(=O)N3CCCc4ccccc43)no2)c1	i	-12*	i	-13	-1.1	i	115*	i
O=C(CO/N=C/c1ccc(OC(F)F)cc1)N1CCc2ccccc21	i	i	i	-4	-1.7	i	/	/
CC(=O)Oc1c(I)cc(I)cc1C(=O)Nc1ccc(Cl)cc1	i	-11*	7*	-16	0.83	i	123*	0.13*
S=C(NCc1ccco1)N1CCN(C(c2ccccc2)c2ccccc2)CC1	-7.8*	-12*	i	-4	1.5	i	135*	0.15*
Cn1cccc1-c1nc2ccc(NC(=O)c3ccccc3)cc2[nH]1	i	-11*	i	-19	-1.3	i	103*	i
Cc1c(C(C)(C)C)sc(=NC(=O)c2ccccc2O)n1C	i	-9.7*	i	-5	-0.52	i	65*	i
COc1cc(C(=O)N/N=C/c2ccc3c(c2)c2ccccc2n3C)ccc1O	i	-11*	i	-21	2.2	i	100*	i
COc1ccc(NC(=O)C2CCCN2C(=O)NC2CCCCC2)cc1 (centres undefined)	i	i	i	-4	-0.07	i	/	/
Cc1cc(C)c(C#N)c(N2CCN(Cc3ccc4c(c3)OCO4)CC2)n1	i	i	i	-5	-2.2	i	/	/
Cc1cccc(OCCCn2c(=O)oc3ccc(C)cc32)c1	i	-9.3*	i	-7	0.22	i	94*	i
CCN(CC(=O)NCc1ccc(F)cc1)C(=O)c1cccc(S(=O)(=O)N(C)c2ccc(OC)cc2)c1	/	i	/	/	/	/	/	/
SMILES	KCNK9 block	KCNK3 block	KCNQ1 block	hERG protect	Kir21 block	KCNQ1 pot	KCNK3 confirm	KCNK3 uninduced
COc1ccc(C(=O)CCC(=O)N2CCN(c3ccc(C)cc3)C(C)C2)cc1 (centres undefined)	i	i	i	-8	-0.83	i	/	/
Cc1ccsc1C(=O)NCCc1ccc(S(N)(=O)=O)cc1	i	i	i	-4	-2	i	/	/
COc1ccc(OC)c(-c2csc(NC(=O)Cc3ccccc3F)n2)c1	-6.7*	i	i	-7	-1.5	i	98*	i
COc1ccc(CC(=O)OCC(=O)NCc2ccc3c(c2)OCO3)cc1OC	/	i	/	/	/	/	/	/
Cc1cc2cc(CCNC(=O)CCc3ccccc3)c(=O)[nH]c2cc1C	i	i	i	-5	0.99	i	/	/
CC(Oc1ccc(F)cc1)C(=O)Nc1cc(S(=O)(=O)N2CCCCC2)ccc1N1CCN(C)CC1 (centres undefined)	/	i	/	/	/	/	/	/
O=C(Oc1c(-c2ccccc2)c(=O)n2c3c(cccc13)CC2)c1ccccc1	i	i	i	-11	-1.6	i	/	/
O=C(N/N=C/c1ccc[nH]1)c1cc(-c2ccc(Cl)cc2)nc2ccccc12	i	-9.1*	i	-15	-0.61	i	124*	0.12*
CSc1cccc(NC(=O)c2nnn(CC(=O)Nc3cc(C)cc(C)c3)c2N)c1	i	i	i	-8	0.1	i	/	/
CC(C)Oc1ccc(Nc2ncnc3ccccc23)cc1	i	i	i	-9	-1.4	i	/	/
COc1c(C)cc(Br)cc1C(=O)Nc1ccc(Cc2ccncc2)cc1	i	-9.7*	i	-21	0.07	i	117*	i
O=C(NCCSc1c[nH]c2ccccc12)c1ccc(Br)o1	-7.9*	-11*	i	-9	0.42	i	98*	i
Cc1cc(Cl)c(OCCOCCN2CCCCC2)c(Br)c1	i	i	i	-2	-0.01	i	/	/
COc1ccc(C(=O)C2CCCN(Cc3c(F)ccc(F)c3F)C2)c(OC)c1 (centres undefined)	i	i	i	-4	-2.1	i	/	/
Cc1c(Nc2cc(Cl)c3nonc3c2[N+](=O)[O-])c(=O)n(-c2ccccc2)n1C	/	-18*	/	/	/	/	145*	0.096*
Cc1ccc(S(=O)(=O)NCC(=O)N2CCN(c3ccc(F)cc3)CC2)cc1	i	i	i	-5	0.01	i	/	/
